Measured values: ChEMBL document CHEMBL5653630, “Activation of the p53-MDM4 regulatory axis defines the anti-tumour response to PRMT5 inhibition through its role in regulating cellular splicing” (Sci Rep, 2018)
Blank lines part the entries; values can stand above or below the molecule they belong to. Active and inactive are the calls of the source. No cut-off for these calls is given here.

Experiments:
[1] = system: Z-138; experiment: In vivo inhibition of PRMT5 in human Z138 cells xenografted in mouse assessed as increase in GADD45A expression at 100 mg/kg, po BID measured for 7 days; format: functional, organism-based; details: time 7.0 day
[2] = system: MCF7; experiment: Induction of cell cycle arrest in human MCF7 cells assessed as increase in 2n cell population measured upto 5000 nM measured for 2 to 7 days by propidium iodide staining based flow cytometric analysis; format: functional; details: time 2-7 day
[3] = biological target: Apoptosis regulator BAX (Homo sapiens) (UniProt Q07812); experiment: In vivo inhibition of PRMT5 in human Z138 cells xenografted in mouse assessed as increase in BAX expression at 100 mg/kg, po BID measured for 7 days; format: functional, organism-based; details: Z-138, time 7.0 day
Sequence of Apoptosis regulator BAX (Homo sapiens) (Q07812 whole entry): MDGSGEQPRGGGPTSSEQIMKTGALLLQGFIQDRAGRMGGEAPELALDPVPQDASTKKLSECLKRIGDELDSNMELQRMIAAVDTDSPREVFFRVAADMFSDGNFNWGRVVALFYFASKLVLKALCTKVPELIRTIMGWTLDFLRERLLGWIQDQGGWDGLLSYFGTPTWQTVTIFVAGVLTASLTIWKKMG

[4] = system: SCaBER; experiment: Antiproliferative activity against human SCaBER cells assessed as cell growth inhibition incubated for 6 days by celltiter-glo assay; format: functional; details: 144 h, time 6 day
[5] = system: Maver1; experiment: Induction of apoptosis in human MAVER-1 cells assessed as dead cells incubated for 6 days by annexin-V/FITC propidium iodide staining based flow cytometry analysis; format: functional, cell-based; details: dose <= 5000.0 nM, time 6.0 day
[6] = system: AN3-CA; experiment: Antiproliferative activity against human AN3-CA cells assessed as cell growth inhibition incubated for 10 days; format: functional; details: 240 h, time 10 day
Outline: (§1)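 Cells kept in RPMI-1640 with 10% FBS, 2 mM L-alanyl-L-glutamine and 1 mM Na pyruvate (or a special medium) at 37°C, 5% CO2. Compound added 24 h after seeding, 10 concentrations in 3.16-fold dilution, 0.1% DMSO final. Medium replaced and cells re-dosed at 168 h; 240 h incubation. Nuclei fixed, dye-stained and imaged. gIC50 = growth midway between untreated and time-zero cell counts, from a 4-parameter fit.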

[7] = system: LS174T; experiment: Antiproliferative activity against human LS174T cells assessed as cell growth inhibition incubated for 10 days; format: functional; details: 240 h, time 10 day
[8] = system: RPMI-8226; experiment: Antiproliferative activity against human RPMI-8226 cells assessed as cell growth inhibition incubated for 10 days; format: functional; details: RPMI-8226, 240 h, time 10 day
[9] = system: 769-P; experiment: Antiproliferative activity against human 769-P cells assessed as cell growth inhibition incubated for 10 days; format: functional; details: 240 h, time 10 day; outline: as §1
[10] = system: SK-NEP-1; experiment: Antiproliferative activity against human SK-NEP-1 cells assessed as cell growth inhibition incubated for 10 days; format: functional; details: SK-NEP-1, 240 h, time 10 day
[11] = system: DoTc2-4510; experiment: Antiproliferative activity against human DoTc2-4510 cells assessed as cell growth inhibition incubated for 10 days; format: functional; details: DoTc2-4510, 240 h, time 10 day
Outline: (§2)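 Outsourced panel run in 384-well plates. Cells were grown in RPMI-1640/10% FBS or a special medium at 37°C, 5% CO2. Compound was added 24 h after seeding as a 10-point, 3.16-fold series in 0.1% DMSO. Medium was refreshed and cells re-dosed at 168 h, with a time-zero plate kept. At 240 h cells were fixed, nuclei stained and imaged. gIC50 is growth midway between untreated and time zero, from a 4-parameter fit.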

[12] = system: D283 Med; experiment: Antiproliferative activity against human D283 Med cells assessed as cell growth inhibition incubated for 10 days; format: functional; details: 240 h, time 10 day; outline: as §2
[13] = system: NCI-H508; experiment: Antiproliferative activity against human NCI-H508 cells assessed as cell growth inhibition incubated for 10 days; format: functional; details: NCI-H508, 240 h, time 10 day
[14] = system: DU-145; experiment: Antiproliferative activity against human DU-145 cells assessed as cell growth inhibition incubated for 10 days; format: functional; details: DU-145, 240 h, time 10 day; outline: as §2
[15] = system: DK-MG; experiment: Antiproliferative activity against human DK-MG cells assessed as cell growth inhibition incubated for 10 days; format: functional; details: 240 h, time 10 day; outline: as §2
[16] = system: CCF-STTG1; experiment: Antiproliferative activity against human CCF-STTG1 cells assessed as cell growth inhibition incubated for 10 days; format: functional; details: CCF-STTG1, 240 h, time 10 day; outline: as §1
[17] = Antiproliferative activity against human BC1 cell line assessed as cell growth inhibition incubated for 10 days; format: functional; details: BC1, 240 h, time 10 day; outline: as §1
[18] = system: COLO 320; experiment: Antiproliferative activity against human COLO 320 cells assessed as cell growth inhibition incubated for 10 days; format: functional; details: COLO 320, 240 h, time 10 day; outline: as §1
[19] = system: COLO 320DM; experiment: Antiproliferative activity against human Colo 320DM cells assessed as cell growth inhibition incubated for 10 days; format: functional; details: 240 h, time 10 day; outline: as §2
[20] = system: HPAF-II; experiment: Antiproliferative activity against human HPAF-II cells assessed as cell growth inhibition incubated for 10 days; format: functional; details: 240 h, time 10 day; outline: as §2
[21] = system: BXPC-3; experiment: Antiproliferative activity against human BXPC-3 cells assessed as cell growth inhibition incubated for 10 days; format: functional; details: BXPC-3, 240 h, time 10 day; outline: as §1
[22] = system: SK-LMS-1; experiment: Antiproliferative activity against human SK-LMS-1 cells assessed as cell growth inhibition incubated for 10 days; format: functional; details: SK-LMS-1, 240 h, time 10 day
[23] = system: SCC-9; experiment: Antiproliferative activity against human SCC-9 cells assessed as cell growth inhibition incubated for 10 days; format: functional; details: SCC-9, 240 h, time 10 day
[24] = system: 786-0; experiment: Antiproliferative activity against human 786-0 cells assessed as cell growth inhibition incubated for 10 days; format: functional; details: 786-0, 240 h, time 10 day; outline: as §1
[25] = system: Hs 294T; experiment: Antiproliferative activity against human Hs294T cells assessed as cell growth inhibition incubated for 10 days; format: functional; details: 240 h, time 10 day
Outline: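 Eurofins panel, 384-well. Cells kept in RPMI-1640 with 10% FBS, 2 mM L-alanyl-L-glutamine and 1 mM Na pyruvate, or in a special medium, at 37°C under 5% CO2. Compound added 24 h after seeding as 10 concentrations in 3.16-fold steps, 0.1% DMSO final. Medium replaced and compound re-dosed at 168 h. After 240 h, cells fixed and nuclei stained for imaging. gIC50 = growth midway between untreated cells and time-zero count.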

[26] = system: HCT-8; experiment: Antiproliferative activity against human HCT-8 cells assessed as cell growth inhibition incubated for 10 days; format: functional; details: HCT-8, 240 h, time 10 day; outline: as §2
[27] = system: HEC-1-A; experiment: Antiproliferative activity against human HEC-1-A cells assessed as cell growth inhibition incubated for 10 days; format: functional; details: 240 h, time 10 day; outline: as §2
[28] = system: COLO-829; experiment: Antiproliferative activity against human COLO-829 cells assessed as cell growth inhibition incubated for 10 days; format: functional; details: COLO-829, 240 h, time 10 day; outline: as §1
[29] = Antiproliferative activity against human C32TG cells assessed as cell growth inhibition incubated for 10 days; format: functional; details: 240 h, time 10 day; outline: as §1
[30] = system: SW948; experiment: Antiproliferative activity against human SW948 cells assessed as cell growth inhibition incubated for 10 days; format: functional; details: SW948, 240 h, time 10 day
[31] = system: SCC-4; experiment: Antiproliferative activity against human SCC-4 cells assessed as cell growth inhibition incubated for 10 days; format: functional; details: SCC-4, 240 h, time 10 day
[32] = system: RPMI-7951; experiment: Antiproliferative activity against human RPMI-7951 cells assessed as cell growth inhibition incubated for 10 days; format: functional; details: RPMI-7951, 240 h, time 10 day
[33] = system: RL95-2; experiment: Antiproliferative activity against human RL95-2 cells assessed as cell growth inhibition incubated for 10 days; format: functional; details: RL95-2, 240 h, time 10 day
[34] = system: A-427; experiment: Antiproliferative activity against human A-427 cells assessed as cell growth inhibition incubated for 10 days; format: functional; details: A-427, 240 h, time 10 day; outline: as §1

- inhibition [3]: Active
Structure (SMILES): CC(=O)N1CCC(Nc2cc(C(=O)NC[C@H](O)CN3CCc4ccccc4C3)ncn2)CC1 [PEMRAMETOSTAT]
- inhibition [1]: Active
- Activity [2]: Active
- GI50 [4]: 198 nM
- Activity [5]: Dose-Dependent Effect

- GI50 [8]: 58.4 nM
- GI50 [10]: 264 nM
- GI50 [13]: 307 nM
- GI50 [14]: 151 nM
- GI50 [18]: 80.3 nM
- GI50 [19]: 82.5 nM
- GI50 [21]: 160 nM
- GI50 [22]: 113 nM
- GI50 [24]: 20.3 nM
- GI50 [26]: 430 nM
- GI50 [28]: 54.4 nM
- GI50 [30]: 120 nM
Structure (SMILES): O=C(NC[C@H](O)CN1CCc2ccccc2C1)c1ccnc(NC2CCC2)c1
- GI50 [6]: 254 nM
- GI50 [7]: 170 nM
- GI50 [9]: 203 nM
- GI50 [11]: 95.8 nM
- GI50 [12]: 23.5 nM
- GI50 [15]: 89.5 nM
- GI50 [16]: 115 nM
- GI50 [17]: 69.6 nM
- GI50 [20]: 154 nM
- GI50 [23]: 747 nM
- GI50 [25]: 12.3 nM
- GI50 [27]: 2440 nM
- GI50 [29]: 103 nM
- GI50 [31]: 286 nM
- GI50 [32]: 44.2 nM
- GI50 [33]: 218 nM
- GI50 [34]: 130 nM
